Test results reported in paper PMC5905822 (International Journal of Nanomedicine, 2018).

How the values were obtained:
human liver microsomes = details: cited from earlier work
[1] = Plasma pharmacokinetics in rats after intravenous injection; type: in vivo, Sprague Dawley (SD) rats
Procedure, shortened: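 Male SD rats (220–250 g), fasted overnight and randomized (n=6/group), got 6 mg/kg iv of free or lipid-carrier-formulated ester. An automated collector drew blood at 2–300 min, with saline volume replacement. Plasma was prepared cold and stored at −80°C, then extracted with ice-cold acetonitrile plus internal standard, dried under nitrogen and reconstituted in methanol. LC-MS measured the parent ester and its hydrolysed metabolite.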

rat liver microsomes = details: cited from earlier work

MRT0–∞ of plasma DBZ ([1]; analyte DBZ, rats, intravenous, 6 mg/kg): 0.149±0.015 H
Elimination from the blood circulation after injection ([1]; preliminary pharmacokinetic studies in rats): eliminated quickly
Structure (SMILES): CC1(C)C2CCC1(C)C(OC(=O)C(O)Cc1ccc(O)c(O)c1)C2 (stereo not shown) [DBZ, 1,7,7-trimethylbicyclo[2.2.1]heptan-2-yl 3-[3,4-dihydroxyphenyl]-2-hydroxy-propanoate]
Metabolism by the liver microsomal enzymes (human liver microsomes): metabolized quickly
Metabolism by the liver microsomal enzymes (rat liver microsomes): metabolized quickly
